Reference: ChEMBL document CHEMBL4811225 (J Med Chem, 2021)
pIC50: −log10 of the molar value. Where a SMILES comes first, the peptide text is derived from it. Bridges are numbered along the chain shown (N, C = ends).

How the values were obtained:
[1] = biological target: Nicotinic acetylcholine receptor alpha6/alpha3/beta4 (Homo sapiens, UniProt P30926+P32297+Q15825); format: cell-based, Oocyte
[2] = biological target: Neuronal acetylcholine receptor; alpha2/beta2 (Homo sapiens, UniProt P17787+Q15822); experiment: Inhibition of human alpha2beta2 nAChR expressed in Xenopus laevis oocytes assessed as inhibition of acetylcholine-induced current response by two-electrode voltage-clamp method; format: cell-based, Oocyte
How it was run: (§1)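 Two-electrode voltage clamp of stage IV–V oocytes 1–5 days after equal-ratio cRNA injection; ACh 100 μM (β2-containing subtypes, α9α10), 1 s every 60 s in frog saline. Peptide perfused up to 1 μM, responses normalized to mean of three control responses; above 1 μM, 5 min static bath. IC50 with 95% CI; n = oocytes.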

[3] = biological target: Neuronal acetylcholine receptor; alpha2/beta2 (Rattus norvegicus, UniProt P12389+P12390); experiment: Inhibition of rat alpha2beta2 nAChR expressed in Xenopus laevis oocytes assessed as inhibition of acetylcholine-induced current response by two-electrode voltage-clamp method; format: cell-based, Oocyte
How it was run: as §1

[4] = biological target: Neuronal acetylcholine receptor; alpha2/beta4 (Homo sapiens, UniProt P30926+Q15822); experiment: Inhibition of human alpha2beta4 nAChR expressed in Xenopus laevis oocytes assessed as inhibition of acetylcholine-induced current response by two-electrode voltage-clamp method; format: cell-based, Oocyte
How it was run: (§2)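 TEVC on stage IV–V oocytes 1–5 days after equal-ratio cRNA injection (α2β4, α3β4, α4β4, α7). ACh 300 μM, 1 s pulses at 60 s intervals under frog saline perfusion. Peptide perfused to 1 μM, normalized to average of three control responses; higher concentrations by 5 min static bath. IC50 with 95% CI, n oocytes.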

[5] = biological target: T1, Neuronal acetylcholine receptor; alpha3/beta2 (Homo sapiens, UniProt P17787+P32297); experiment: Inhibition of human alpha3beta2 nAChR expressed in Xenopus laevis oocytes assessed as inhibition of acetylcholine-induced current response by two-electrode voltage-clamp method; format: cell-based, Oocyte
How it was run: as §1

[6] = biological target: Neuronal acetylcholine receptor; alpha3/beta4 (Rattus norvegicus, UniProt P04757+P12392); format: cell-based, Oocyte
[7] = biological target: T2, Neuronal acetylcholine receptor; alpha4/beta2 (Homo sapiens, UniProt P17787+P43681); experiment: Inhibition of human alpha4beta2 nAChR expressed in Xenopus laevis oocytes assessed as inhibition of acetylcholine-induced current response by two-electrode voltage-clamp method; format: cell-based, Oocyte
How it was run: as §1

[8] = biological target: Neuronal acetylcholine receptor; alpha4/beta2 (Rattus norvegicus, UniProt P09483+P12390); format: cell-based, Oocyte
[9] = Inhibition of human alpha4beta4 nAChR expressed in Xenopus laevis oocytes assessed as inhibition of acetylcholine-induced current response by two-electrode voltage-clamp method; format: cell-based; settings: Oocyte
How it was run: as §2

[10] = biological target: Neuronal acetylcholine receptor; alpha4/beta4 (Rattus norvegicus, UniProt P09483+P12392); format: cell-based, Oocyte
[11] = biological target: Neuronal acetylcholine receptor; alpha3/alpha6/beta2/beta3 (Homo sapiens, UniProt P17787+P32297+Q05901+Q15825); experiment: Inhibition of human alpha6/alpha3beta2beta3 nAChR expressed in Xenopus laevis oocytes assessed as inhibition of acetylcholine-induced current response by two-electrode voltage-clamp method; format: cell-based, Oocyte
How it was run: as §1

[12] = biological target: Nicotinic acetylcholine receptor alpha6/alpha3/beta2/beta3 (Rattus norvegicus, UniProt P04757+P12390+P12391+P43143); format: cell-based, Oocyte
[13] = biological target: Nicotinic acetylcholine receptor alpha9/alpha10 (Rattus norvegicus, UniProt P43144+Q9JLB5); experiment: Inhibition of rat alpha9alpha10 nAChR expressed in Xenopus laevis oocytes assessed as inhibition of acetylcholine-induced current response by two-electrode voltage-clamp method; format: cell-based, Oocyte
How it was run: as §1

Homo sapiens [14] = organism: Homo sapiens; experiment: Selectivity ratio of IC50 for human alpha2beta2 nAChR to IC50 for human alpha6/alpha3beta4 nAChR
How it was run: (§3)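 Ratio of each subtype's IC50, from TEVC inhibition of ACh-evoked currents in X. laevis oocytes, to the IC50 at the same species' α6/α3β4 nAChR; IC50 values with 95% CI, n = number of oocytes.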

Rattus norvegicus [15] = organism: Rattus norvegicus; experiment: Selectivity ratio of IC50 for rat alpha2beta4 nAChR to IC50 for rat alpha6/alpha3beta4 nAChR
How it was run: as §3

Rattus norvegicus [16] = organism: Rattus norvegicus; experiment: Selectivity ratio of IC50 for rat alpha3beta2 nAChR to IC50 for rat alpha6/alpha3beta4 nAChR
How it was run: as §3

Rattus norvegicus [17] = organism: Rattus norvegicus; experiment: Selectivity ratio of IC50 for rat alpha4beta2 nAChR to IC50 for rat alpha6/alpha3beta4 nAChR
How it was run: as §3

Homo sapiens [18] = organism: Homo sapiens; experiment: Selectivity ratio of IC50 for human alpha4beta4 nAChR to IC50 for human alpha6/alpha3beta4 nAChR
How it was run: as §3

Rattus norvegicus [19] = organism: Rattus norvegicus; experiment: Selectivity ratio of IC50 for rat alpha4beta4 nAChR to IC50 for rat alpha6/alpha3beta4 nAChR
How it was run: as §3

Homo sapiens [20] = organism: Homo sapiens; experiment: Selectivity ratio of IC50 for human alpha6/alpha3beta2beta3 nAChR to IC50 for human alpha6/alpha3beta4 nAChR
How it was run: as §3

Rattus norvegicus [21] = organism: Rattus norvegicus; experiment: Selectivity ratio of IC50 for rat alpha6/alpha3beta2beta3 nAChR to IC50 for rat alpha6/alpha3beta4 nAChR
How it was run: as §3

Homo sapiens [22] = organism: Homo sapiens; experiment: Selectivity ratio of IC50 for human alpha7 nAChR to IC50 for human alpha6/alpha3beta4 nAChR
How it was run: as §3

Rattus norvegicus [23] = organism: Rattus norvegicus; experiment: Selectivity ratio of IC50 for rat alpha7 nAChR to IC50 for rat alpha6/alpha3beta4 nAChR
How it was run: as §3

[24] = biological target: T1, Neuronal acetylcholine receptor; alpha3/beta2; experiment: Inhibition of human alpha3beta2 nAChR expressed in Xenopus laevis oocytes assessed as inhibition of acetylcholine-induced current response at 10 uM by two-electrode voltage-clamp method relative to control; format: cell-based; settings: Oocyte
How it was run: (§4)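 Oocytes (stage IV–V) injected with equal-ratio cRNAs of cloned subunits; TEVC 1–5 days post-injection. ACh 100 μM for β2-containing and α9α10 subtypes, 1 s pulses every 60 s. Peptide 10 μM in 5 min static bath; response normalized to ACh response after 5 min control-saline bath; mean ± SD, n = 4.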

[25] = biological target: T2, Neuronal acetylcholine receptor; alpha4/beta2; experiment: Inhibition of human alpha4beta2 nAChR expressed in Xenopus laevis oocytes assessed as inhibition of acetylcholine-induced current response at 10 uM by two-electrode voltage-clamp method relative to control; format: cell-based; settings: Oocyte
How it was run: as §4

[26] = biological target: Neuronal acetylcholine receptor; alpha9/alpha10 (Homo sapiens) (UniProt Q9UGM1+Q9GZZ6); experiment: Inhibition of human alpha9alpha10 nAChR expressed in Xenopus laevis oocytes assessed as inhibition of acetylcholine-induced current response at 10 uM by two-electrode voltage-clamp method relative to control; format: cell-based; settings: Oocyte
How it was run: as §4

[27] = biological target: Neuronal acetylcholine receptor; alpha2/beta2 (Rattus norvegicus) (UniProt P12389+P12390); experiment: Inhibition of rat alpha2beta2 nAChR expressed in Xenopus laevis oocytes assessed as inhibition of acetylcholine-induced current response at 10 uM by two-electrode voltage-clamp method relative to control; format: cell-based; settings: Oocyte
How it was run: as §4

[28] = biological target: Neuronal acetylcholine receptor; alpha3/beta2 (Rattus norvegicus) (UniProt P04757+P12390); experiment: Inhibition of rat alpha3beta2 nAChR expressed in Xenopus laevis oocytes assessed as inhibition of acetylcholine-induced current response at 10 uM by two-electrode voltage-clamp method relative to control; format: cell-based; settings: Oocyte
How it was run: as §4

Chain of Neuronal acetylcholine receptor; alpha4/beta2 (Rattus norvegicus, UniProt P09483+P12390) (P09483 whole entry): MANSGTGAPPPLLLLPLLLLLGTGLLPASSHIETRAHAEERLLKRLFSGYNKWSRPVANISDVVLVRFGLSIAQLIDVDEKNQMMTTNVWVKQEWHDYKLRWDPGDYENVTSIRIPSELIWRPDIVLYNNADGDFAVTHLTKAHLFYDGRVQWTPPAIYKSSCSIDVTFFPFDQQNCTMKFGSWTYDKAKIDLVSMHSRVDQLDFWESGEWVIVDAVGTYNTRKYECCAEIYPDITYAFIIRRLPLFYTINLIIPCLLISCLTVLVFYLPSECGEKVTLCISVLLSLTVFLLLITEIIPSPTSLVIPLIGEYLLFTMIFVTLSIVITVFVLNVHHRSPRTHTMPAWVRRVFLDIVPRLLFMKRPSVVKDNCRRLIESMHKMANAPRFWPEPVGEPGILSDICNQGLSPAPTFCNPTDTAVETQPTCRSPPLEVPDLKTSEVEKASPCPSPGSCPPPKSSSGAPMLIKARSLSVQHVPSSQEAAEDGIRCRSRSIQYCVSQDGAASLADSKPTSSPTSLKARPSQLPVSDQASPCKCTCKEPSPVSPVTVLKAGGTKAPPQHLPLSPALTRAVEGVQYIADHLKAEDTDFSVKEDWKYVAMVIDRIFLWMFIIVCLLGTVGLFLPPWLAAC
Chain of Neuronal acetylcholine receptor; alpha4/beta2 (Rattus norvegicus, UniProt P09483+P12390) (P12390 whole entry): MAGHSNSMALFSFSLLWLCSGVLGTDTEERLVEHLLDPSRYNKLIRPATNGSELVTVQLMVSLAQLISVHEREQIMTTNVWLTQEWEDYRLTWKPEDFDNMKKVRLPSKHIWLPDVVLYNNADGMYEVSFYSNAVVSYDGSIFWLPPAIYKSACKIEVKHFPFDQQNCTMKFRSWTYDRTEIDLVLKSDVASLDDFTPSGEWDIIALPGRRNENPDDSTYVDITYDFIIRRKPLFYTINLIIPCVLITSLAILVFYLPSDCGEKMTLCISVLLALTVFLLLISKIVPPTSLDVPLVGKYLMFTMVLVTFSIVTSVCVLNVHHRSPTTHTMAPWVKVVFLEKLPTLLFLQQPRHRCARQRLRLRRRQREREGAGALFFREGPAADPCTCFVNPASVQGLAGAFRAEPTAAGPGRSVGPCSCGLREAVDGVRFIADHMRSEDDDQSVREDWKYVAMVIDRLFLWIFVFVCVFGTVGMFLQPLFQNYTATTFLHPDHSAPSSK
Chain of Neuronal acetylcholine receptor; alpha4/beta4 (P09483 whole entry): as the sequence (P09483 whole entry) above
Chain of Neuronal acetylcholine receptor; alpha4/beta4 (P12392 whole entry): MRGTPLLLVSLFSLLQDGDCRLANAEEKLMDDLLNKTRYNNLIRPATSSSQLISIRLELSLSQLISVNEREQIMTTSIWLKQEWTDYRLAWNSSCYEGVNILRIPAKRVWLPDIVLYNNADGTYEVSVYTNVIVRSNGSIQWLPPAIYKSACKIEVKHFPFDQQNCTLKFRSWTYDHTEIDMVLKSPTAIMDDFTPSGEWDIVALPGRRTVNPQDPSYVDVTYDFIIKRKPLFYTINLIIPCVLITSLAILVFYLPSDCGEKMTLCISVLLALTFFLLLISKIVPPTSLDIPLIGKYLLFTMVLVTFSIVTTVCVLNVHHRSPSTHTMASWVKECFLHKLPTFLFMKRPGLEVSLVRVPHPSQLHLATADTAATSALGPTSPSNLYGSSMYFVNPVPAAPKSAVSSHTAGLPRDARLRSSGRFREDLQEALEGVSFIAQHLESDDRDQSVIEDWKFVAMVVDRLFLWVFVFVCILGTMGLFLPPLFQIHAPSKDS
Chain of Nicotinic acetylcholine receptor alpha6/alpha3/beta2/beta3 (P04757 whole entry): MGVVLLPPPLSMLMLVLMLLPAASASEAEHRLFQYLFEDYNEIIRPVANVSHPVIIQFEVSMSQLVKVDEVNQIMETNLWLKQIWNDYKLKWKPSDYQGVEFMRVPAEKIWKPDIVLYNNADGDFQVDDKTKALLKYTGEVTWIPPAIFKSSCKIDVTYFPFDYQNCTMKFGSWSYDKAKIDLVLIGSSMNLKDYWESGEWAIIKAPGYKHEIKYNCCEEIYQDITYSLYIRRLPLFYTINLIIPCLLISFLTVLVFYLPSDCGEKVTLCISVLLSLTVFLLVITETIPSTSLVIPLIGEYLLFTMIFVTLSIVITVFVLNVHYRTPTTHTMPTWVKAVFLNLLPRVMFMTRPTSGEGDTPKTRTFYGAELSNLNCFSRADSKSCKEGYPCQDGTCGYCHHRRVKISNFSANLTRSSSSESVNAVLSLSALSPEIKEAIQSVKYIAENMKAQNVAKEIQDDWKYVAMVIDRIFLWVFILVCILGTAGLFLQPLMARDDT
Chain of Nicotinic acetylcholine receptor alpha6/alpha3/beta2/beta3 (P12390 whole entry): as the sequence (P12390 whole entry) above
Chain of Nicotinic acetylcholine receptor alpha6/alpha3/beta2/beta3 (P12391 whole entry): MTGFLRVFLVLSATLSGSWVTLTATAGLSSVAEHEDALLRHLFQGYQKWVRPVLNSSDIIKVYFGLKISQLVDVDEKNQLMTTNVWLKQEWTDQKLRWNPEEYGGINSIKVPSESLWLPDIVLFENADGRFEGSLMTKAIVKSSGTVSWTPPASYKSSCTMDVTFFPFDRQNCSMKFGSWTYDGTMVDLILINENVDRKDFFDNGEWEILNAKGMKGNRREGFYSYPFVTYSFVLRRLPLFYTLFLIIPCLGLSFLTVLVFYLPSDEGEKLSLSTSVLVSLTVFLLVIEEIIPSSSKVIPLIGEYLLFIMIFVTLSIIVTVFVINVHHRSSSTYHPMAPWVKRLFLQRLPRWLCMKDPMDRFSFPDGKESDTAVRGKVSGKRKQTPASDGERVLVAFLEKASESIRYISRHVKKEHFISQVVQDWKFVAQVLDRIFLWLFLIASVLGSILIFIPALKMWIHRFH
Chain of Nicotinic acetylcholine receptor alpha6/alpha3/beta2/beta3 (P43143 whole entry): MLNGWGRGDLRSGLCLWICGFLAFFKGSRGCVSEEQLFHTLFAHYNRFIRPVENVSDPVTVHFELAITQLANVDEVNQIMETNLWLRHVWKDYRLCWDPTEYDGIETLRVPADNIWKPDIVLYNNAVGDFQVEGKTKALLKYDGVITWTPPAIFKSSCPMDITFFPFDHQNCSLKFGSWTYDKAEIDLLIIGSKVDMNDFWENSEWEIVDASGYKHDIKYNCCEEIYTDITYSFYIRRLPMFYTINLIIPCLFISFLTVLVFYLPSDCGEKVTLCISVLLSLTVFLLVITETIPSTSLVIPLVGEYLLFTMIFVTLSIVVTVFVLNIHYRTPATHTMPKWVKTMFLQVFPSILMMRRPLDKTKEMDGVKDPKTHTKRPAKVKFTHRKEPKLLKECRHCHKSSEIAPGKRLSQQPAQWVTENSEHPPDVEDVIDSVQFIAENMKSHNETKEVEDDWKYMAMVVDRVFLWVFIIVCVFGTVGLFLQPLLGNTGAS

## CC[C@H](C)[C@@H]1NC(=O)[C@H](CCC(=O)O)NC(=O)[C@@H]2CCCN2C(=O)[C@H](Cc2cnc[nH]2)NC(=O)[C@H](CC(N)=O)NC(=O)[C@H](C(C)C)NC(=O)[C@H](CC(N)=O)NC(=O)[C@@H]2CSSC[C@H](NC(=O)CN)C(=O)N[C@@H](CSSC[C@@H](C(N)=O)NC1=O)C(=O)N[C@@H](CO)C(=O)N[C@@H](Cc1cnc[nH]1)C(=O)N1CCC[C@H]1C(=O)N[C@@H](C(C)C)C(=O)N2 (H-GCCSHPVCNVNHPEIC-NH2; disulfide 2-8, 3-16)
[1]
  pIC50: 9.70
[2]
  pIC50: < 5.00
[3]
  pIC50: < 5.00
[4]
  pIC50: < 5.00
[5]
  pIC50: < 5.00
[6]
  pIC50: 6.64
[7]
  pIC50: < 5.00
[8]
  pIC50: < 5.00
[9]
  pIC50: 5.40
[10]
  pIC50: < 5.00
[11]
  pIC50: 6.87
[12]
  pIC50: 6.95
[13]
  pIC50: < 5.00
Homo sapiens [14]
  Ratio IC50: > 50000
Rattus norvegicus [15]
  Ratio IC50: > 20000
Rattus norvegicus [16]
  Ratio IC50: > 20000
Rattus norvegicus [17]
  Ratio IC50: > 20000
Homo sapiens [18]
  Ratio IC50: 20100
Rattus norvegicus [19]
  Ratio IC50: > 20000
Homo sapiens [20]
  Ratio IC50: 675
Rattus norvegicus [21]
  Ratio IC50: 227
Homo sapiens [22]
  Ratio IC50: > 50000
Rattus norvegicus [23]
  Ratio IC50: > 20000
[24]
  inhibition: 76%
[25]
  inhibition: 91%
[26]
  inhibition: 76%
[27]
  inhibition: 98%
[28]
  inhibition: 94%
